Data reported in ChEMBL document CHEMBL1155395, “Discovery of substituted biphenyl imidazoles as potent, bioavailable bombesin receptor subtype-3 agonists” (Bioorg Med Chem Lett, 2010).
Activity calls are given as the source filed them. The rule behind the calls is not given here.

Tests used:
[1] = Oral bioavailability in Sprague-Dawley rat at 4 mg/kg; type: ADME, organism-based; conditions: in vivo
Outline: (§1)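 Sprague-Dawley rats given compound as solution in EtOH/PEG400/water (10:40:50), 1 mg/kg iv and 4 mg/kg po; clearance, steady-state volume of distribution, half-life, oral bioavailability and dose-normalised AUC derived.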

Mus musculus = test: Effect on food intake in po dosed diet-induced obese mouse; type: functional, organism-based
[2] = Clearance in Sprague-Dawley rat at 1 mg/kg, iv and 4 mg/kg, po; type: ADME, organism-based; conditions: in vivo; outline: as §1
[3] = molecular target: T1, Bombesin receptor subtype-3 (Mus musculus, UniProt O54798); test: Agonistic activity at mouse BRS3 expressed in HEK293AEO cells by aequorin bioluminescence assay; type: functional, cell-based
T1 sequence (O54798 whole entry): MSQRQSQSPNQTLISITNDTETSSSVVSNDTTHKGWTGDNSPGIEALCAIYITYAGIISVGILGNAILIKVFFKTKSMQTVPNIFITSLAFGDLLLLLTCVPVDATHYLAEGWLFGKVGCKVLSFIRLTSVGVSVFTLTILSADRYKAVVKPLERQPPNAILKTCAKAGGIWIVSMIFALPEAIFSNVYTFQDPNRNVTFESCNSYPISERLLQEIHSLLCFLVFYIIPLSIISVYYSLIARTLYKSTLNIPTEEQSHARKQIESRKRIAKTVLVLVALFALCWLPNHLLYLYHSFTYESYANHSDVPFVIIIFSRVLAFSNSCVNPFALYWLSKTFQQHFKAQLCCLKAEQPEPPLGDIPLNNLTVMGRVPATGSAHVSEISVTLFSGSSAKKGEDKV

Rattus norvegicus = test: Reduction of food intake in rat at 25 ug, icv; type: functional; parameters: scale not given: the % may be the effect or the level left
Outline: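 Rats dosed intracerebroventricularly with 25 µg; food intake compared with animals receiving vehicle (20% PG/water).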

[4] = Volume of distribution at steady state in Sprague-Dawley rat at 1 mg/kg, iv and 4 mg/kg, po; type: ADME, organism-based; conditions: in vivo, read-out: Vdss; outline: as §1
[5] = molecular target: T2, Bombesin receptor subtype-3 (Mus musculus) (UniProt O54798); test: Agonistic activity at mouse BRS3 expressed in HEK293AEO cells at 10 uM by aequorin bioluminescence assay relative to dY peptide; type: functional, cell-based
T2 sequence (whole entry): T1 sequence (O54798 whole entry)

[6] = molecular target: T3, Bombesin receptor subtype-3 (Homo sapiens) (UniProt P32247); test: Agonistic activity at human BRS3 expressed in HEK293AEO at 10 uM cells by aequorin bioluminescence assay relative to dY peptide; type: functional, cell-based
T3 sequence (whole entry): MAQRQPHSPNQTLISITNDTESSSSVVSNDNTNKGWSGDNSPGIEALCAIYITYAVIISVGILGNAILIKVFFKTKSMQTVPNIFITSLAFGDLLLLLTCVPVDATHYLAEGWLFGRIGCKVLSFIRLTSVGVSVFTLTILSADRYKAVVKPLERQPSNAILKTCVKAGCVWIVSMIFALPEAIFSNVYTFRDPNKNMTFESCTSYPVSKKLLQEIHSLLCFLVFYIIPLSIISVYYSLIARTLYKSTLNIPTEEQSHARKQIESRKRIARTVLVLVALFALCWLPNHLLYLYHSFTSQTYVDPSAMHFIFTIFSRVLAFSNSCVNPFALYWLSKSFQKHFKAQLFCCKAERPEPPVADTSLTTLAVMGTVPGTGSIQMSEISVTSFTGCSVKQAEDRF

[7] = Half life in Sprague-Dawley rat at 1 mg/kg, iv and 4 mg/kg, po; type: ADME, organism-based; conditions: in vivo; outline: as §1
[8] = molecular target: T4, Bombesin receptor subtype-3 (Homo sapiens, UniProt P32247); test: Agonistic activity at human BRS3 expressed in HEK293AEO cells by aequorin bioluminescence assay; type: functional, cell-based
T4 sequence (P32247 whole entry): T3 sequence (whole entry)

[9] = molecular target: T4, Bombesin receptor subtype-3; test: Displacement of [125I]-[D-Tyr6,beta-Ala11,Phe13,Nle14]bombesin from human BRS3 expressed in NFAT-CHO cells after 2 hrs by liquid scintillation counting; type: cell-based
Outline: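 Membranes (1–4 µg protein) from NFAT-CHO cells expressing human BRS-3, incubated with 0.3 pM 125I-dY-peptide and a range of test compound concentrations in 50 mM Tris pH 7.2, 5 mM MgCl2, 0.1% BSA, 2 h at room temperature; bound/free separated by GF/c filtration with PBS washes; filter radioactivity by scintillation counting; mean of at least three runs.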

[10] = molecular target: T5, Bombesin receptor subtype-3 (Rattus norvegicus) (UniProt Q8K418); test: Agonistic activity at rat BRS3 expressed in HEK293AEO cells at by aequorin bioluminescence assay relative to dY peptide; type: functional, cell-based
T5 sequence (whole entry): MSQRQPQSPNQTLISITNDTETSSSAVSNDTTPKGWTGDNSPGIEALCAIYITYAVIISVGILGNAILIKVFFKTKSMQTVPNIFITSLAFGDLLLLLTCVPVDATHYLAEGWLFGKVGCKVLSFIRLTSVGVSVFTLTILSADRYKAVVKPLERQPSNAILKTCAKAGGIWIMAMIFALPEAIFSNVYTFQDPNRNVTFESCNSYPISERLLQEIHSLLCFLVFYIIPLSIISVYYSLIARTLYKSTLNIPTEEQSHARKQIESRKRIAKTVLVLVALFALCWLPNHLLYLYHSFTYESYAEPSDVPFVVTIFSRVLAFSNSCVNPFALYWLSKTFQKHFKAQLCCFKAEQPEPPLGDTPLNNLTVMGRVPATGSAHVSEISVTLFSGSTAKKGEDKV

[11] = molecular target: T6, Bombesin receptor subtype-3 (Rattus norvegicus, UniProt Q8K418); test: Agonistic activity at rat BRS3 expressed in HEK293AEO at 10 uM by aequorin bioluminescence assay; type: functional
T6 sequence (Q8K418 whole entry): T5 sequence (whole entry)

[12] = molecular target: Gastrin-releasing peptide receptor (Homo sapiens, UniProt P30550); test: Displacement of [125I]-[D-Tyr6,beta-Ala11,Phe13,Nle14]bombesin from human bombesin BB2 receptor expressed in NFAT-CHO cells after 2 hrs by liquid scintillation counting; type: cell-based
Neuromedin-B receptor = Neuromedin-B receptor (Homo sapiens, UniProt P28336); test: Displacement of [125I]-[D-Tyr6,beta-Ala11,Phe13,Nle14]bombesin from human bombesin BB1 receptor expressed in NFAT-CHO cells after 2 hrs by liquid scintillation counting; type: cell-based
Neuromedin-B receptor, sequence (P28336 whole entry): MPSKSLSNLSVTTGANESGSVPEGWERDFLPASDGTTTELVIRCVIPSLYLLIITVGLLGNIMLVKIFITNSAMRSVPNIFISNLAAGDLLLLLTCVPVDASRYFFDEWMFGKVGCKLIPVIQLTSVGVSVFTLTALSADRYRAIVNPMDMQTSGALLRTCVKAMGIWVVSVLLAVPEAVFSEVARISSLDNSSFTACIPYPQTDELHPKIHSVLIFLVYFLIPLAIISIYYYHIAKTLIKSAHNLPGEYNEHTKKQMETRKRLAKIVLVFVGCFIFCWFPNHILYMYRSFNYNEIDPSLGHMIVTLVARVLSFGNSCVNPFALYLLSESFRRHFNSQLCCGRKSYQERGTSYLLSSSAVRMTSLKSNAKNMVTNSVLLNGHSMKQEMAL

Gastrin-releasing peptide receptor, sequence (P30550 whole entry): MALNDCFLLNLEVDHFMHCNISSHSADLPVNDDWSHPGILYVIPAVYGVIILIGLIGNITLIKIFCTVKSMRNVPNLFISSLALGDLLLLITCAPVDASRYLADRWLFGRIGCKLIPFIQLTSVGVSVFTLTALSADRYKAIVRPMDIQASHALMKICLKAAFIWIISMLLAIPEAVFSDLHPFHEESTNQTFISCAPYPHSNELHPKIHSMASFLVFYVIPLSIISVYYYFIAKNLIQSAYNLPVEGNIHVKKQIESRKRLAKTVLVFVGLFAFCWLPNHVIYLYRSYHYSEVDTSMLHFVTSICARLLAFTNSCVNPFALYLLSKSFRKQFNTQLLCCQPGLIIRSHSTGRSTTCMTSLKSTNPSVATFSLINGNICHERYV

SMILES	bioavailability [1] [%]	Activity (Mus musculus)	clearance [2] [mL/min/kg]	EC50 [3] [µM]	Activity (Rattus norvegicus) [%]	Vd [4] [L/kg]	Activity [5] [%]	Activity [6] [%]	half-life [7] [h]	EC50 [8] [µM]	IC50 [9] [µM]	Activity [10] [%]	EC50 [11] [µM]	IC50 [12] [µM]	IC50 (Neuromedin-B receptor) [µM]
CC(C)(C)Cc1cnc(CCc2ccc(-c3ccccc3C(=O)O)cc2)[nH]1	19	inactive	1.02	0.0063	29	0.128	105	103	1.54	0.106	–	–	–	–	–
CCCCc1cnc(C(CCCO)Cc2ccc(-c3ccccc3C(=O)O)cc2)[nH]1 (centres undefined)	–	–	–	0.238	–	–	98	74	–	1.9	3.68	101	0.174	> 10	> 10
